Values after ≈ are worked out from the molar mass of the structure shown. Active and inactive are the calls of the source. The calls are words filed in the database; no cut-off is given here.
What was measured:
[1] = target: T1, Sodium/glucose cotransporter 2 (Homo sapiens, UniProt P31639); experiment: Inhibition of human SGLT2 expressed in COS7 cells assessed as reduction of [14C]-AMG uptake; format: cell-based, COS-7
T1 sequence (P31639 whole entry): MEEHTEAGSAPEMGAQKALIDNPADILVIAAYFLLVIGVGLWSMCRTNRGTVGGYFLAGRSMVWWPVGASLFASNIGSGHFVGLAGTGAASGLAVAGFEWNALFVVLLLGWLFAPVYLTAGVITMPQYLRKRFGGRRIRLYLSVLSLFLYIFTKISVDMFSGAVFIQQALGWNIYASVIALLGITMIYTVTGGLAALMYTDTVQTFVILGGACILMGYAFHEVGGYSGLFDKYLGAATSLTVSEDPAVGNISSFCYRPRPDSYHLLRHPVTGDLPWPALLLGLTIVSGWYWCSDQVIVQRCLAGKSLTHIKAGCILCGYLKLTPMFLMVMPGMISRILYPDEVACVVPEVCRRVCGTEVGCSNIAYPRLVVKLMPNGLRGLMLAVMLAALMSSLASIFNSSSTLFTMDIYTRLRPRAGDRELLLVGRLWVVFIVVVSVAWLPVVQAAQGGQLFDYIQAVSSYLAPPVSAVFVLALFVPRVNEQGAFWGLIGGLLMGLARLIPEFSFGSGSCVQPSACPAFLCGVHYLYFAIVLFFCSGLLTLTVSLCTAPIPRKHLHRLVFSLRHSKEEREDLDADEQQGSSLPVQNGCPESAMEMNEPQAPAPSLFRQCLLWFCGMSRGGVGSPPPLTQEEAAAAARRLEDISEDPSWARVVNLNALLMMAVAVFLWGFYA

[2] = target: T2, Sodium/glucose cotransporter 1 (Rattus norvegicus, UniProt P53790); experiment: Inhibition of rat SGLT1 expressed in COS7 cells assessed as reduction of [14C]-AMG uptake; format: cell-based, COS-7
T2 sequence (P53790 whole entry): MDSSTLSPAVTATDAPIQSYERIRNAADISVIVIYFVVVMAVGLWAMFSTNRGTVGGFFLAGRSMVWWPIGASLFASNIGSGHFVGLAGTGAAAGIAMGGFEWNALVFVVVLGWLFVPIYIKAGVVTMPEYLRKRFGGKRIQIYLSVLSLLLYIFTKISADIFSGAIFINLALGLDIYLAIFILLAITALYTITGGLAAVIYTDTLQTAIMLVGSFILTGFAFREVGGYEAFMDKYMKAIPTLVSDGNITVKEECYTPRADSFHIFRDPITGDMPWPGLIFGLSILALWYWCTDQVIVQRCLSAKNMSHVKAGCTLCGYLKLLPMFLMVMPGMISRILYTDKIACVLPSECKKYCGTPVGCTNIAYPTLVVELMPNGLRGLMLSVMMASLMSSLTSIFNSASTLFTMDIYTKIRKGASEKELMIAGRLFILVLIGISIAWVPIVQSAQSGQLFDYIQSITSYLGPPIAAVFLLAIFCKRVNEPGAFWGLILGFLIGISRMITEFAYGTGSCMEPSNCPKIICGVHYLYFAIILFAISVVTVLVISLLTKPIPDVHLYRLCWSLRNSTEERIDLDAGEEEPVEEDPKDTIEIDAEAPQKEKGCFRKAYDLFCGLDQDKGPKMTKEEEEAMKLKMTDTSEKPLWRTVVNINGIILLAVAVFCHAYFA

[3] = target: T3, Sodium/glucose cotransporter 2 (Rattus norvegicus, UniProt P53792); experiment: Inhibition of rat SGLT2 expressed in COS7 cells assessed as reduction of [14C]-AMG uptake; format: cell-based, COS-7
T3 sequence (P53792 whole entry): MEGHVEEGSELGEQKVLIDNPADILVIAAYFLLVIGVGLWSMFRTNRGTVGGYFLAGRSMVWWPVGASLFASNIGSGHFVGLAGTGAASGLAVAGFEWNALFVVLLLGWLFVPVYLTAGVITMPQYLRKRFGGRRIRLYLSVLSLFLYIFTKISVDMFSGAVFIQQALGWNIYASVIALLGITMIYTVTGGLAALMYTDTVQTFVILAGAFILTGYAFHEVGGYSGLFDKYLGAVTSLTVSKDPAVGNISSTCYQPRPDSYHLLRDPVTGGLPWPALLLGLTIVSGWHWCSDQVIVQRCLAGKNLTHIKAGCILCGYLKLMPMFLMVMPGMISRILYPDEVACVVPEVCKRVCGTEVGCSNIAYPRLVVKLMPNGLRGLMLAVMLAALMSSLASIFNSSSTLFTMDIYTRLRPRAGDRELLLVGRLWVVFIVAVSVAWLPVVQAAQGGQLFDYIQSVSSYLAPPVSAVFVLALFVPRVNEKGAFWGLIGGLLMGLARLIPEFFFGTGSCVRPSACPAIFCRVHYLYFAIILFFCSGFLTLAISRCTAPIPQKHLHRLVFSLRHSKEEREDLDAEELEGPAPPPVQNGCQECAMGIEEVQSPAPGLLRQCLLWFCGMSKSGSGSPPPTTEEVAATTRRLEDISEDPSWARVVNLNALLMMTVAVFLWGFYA

[4] = Metabolic stability of the compound in rat intestinal microsomes assessed as compound remaining at 50 uM after 30 mins; format: ADME, Intestine
Outline: (§1)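 50 µM final compound incubated at 37 °C with 0.8 mg/mL rat intestinal microsomes, 1 mg/mL NADPH, 50 mM ammonium acetate (pH 5.0) and 10 mM MgCl2. Levels measured by LC–MS at 0, 30 and 60 min; reported as % remaining relative to 0 min.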

[5] = Metabolic stability of the compound in rat intestinal microsomes assessed as compound remaining at 50 uM after 60 mins; format: ADME, Intestine; outline: as §1
[6] = Solubility of the compound in distilled water; format: physicochemical
Outline: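 Solubility measured in distilled water, with filtrate concentration quantified by HPLC.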

Rattus norvegicus [7] = experiment: Antihyperglycemic activity in po dosed Wistar rat streptozotocin-nicotinamide-induced diabetic model assessed as reduction of plasma glucose level after 1 hr by oral mixed carbohydrate tolerance test; format: functional, organism-based
Outline: (§2)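 Male Wistar rats (8 weeks) given nicotinamide 230 mg/kg i.p., then streptozotocin 85 mg/kg i.v. 15 min later; after 1 week, rats above 250 mg/dL plasma glucose at 1 h in a 2 g/kg glucose tolerance test were used. Overnight-fasted rats were dosed orally in 0.5% CMC, then immediately loaded with 2 g/kg starch/sucrose/lactose (6:3:1). Plasma glucose by glucose oxidase; n = 7; Dunnett's test versus vehicle.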

Rattus norvegicus [8] = experiment: Toxicity in Wistar rat streptozotocin-nicotinamide-induced diabetic model assessed as soft feces at 1 to 10 mg/kg, po; format: organism-based; design: dose 1-10 mg/kg, route oral; conditions: in vivo
Rattus norvegicus [9] = experiment: Toxicity in Wistar rat streptozotocin-nicotinamide-induced diabetic model assessed as diarrhea at 1 to 10 mg/kg, po; format: organism-based; design: dose 1-10 mg/kg, route oral; conditions: in vivo
Rattus norvegicus [10] = experiment: Toxicity in Wistar rat assessed as overnight urinary glucose excretion at 10 mg/kg, po; format: organism-based, Urine; design: dose 10 mg/kg, route oral; conditions: in vivo
Outline: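 Male Wistar rats (8 weeks) in metabolic cages, fasted 08:00 to next morning. At 16:00 they received 10 mg/kg orally in 0.5% CMC or vehicle, and urine was collected until 08:00. Urine glucose by glucose oxidase; n = 5; F-test then Student's t or Welch's test versus vehicle.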

Rattus norvegicus [11] = experiment: Antihyperglycemic activity in Wistar rat streptozotocin-nicotinamide-induced diabetic model assessed as reduction of plasma glucose level at 1 mg/kg, po after 1 hr by oral mixed carbohydrate tolerance test; format: functional, organism-based; design: dose 1 mg/kg; outline: as §2
[12] = intestinal microsomes, read-out: Stability

**Q.** For `OC[C@H]1O[C@@H](Oc2[nH]nc(C(F)(F)F)c2Cc2cccc(O)c2)[C@H](O)[C@@H](O)[C@@H]1O`, which IC50 [1] is on record?
**A.** Its IC50 is 2790 nM.

**Q.** For `Cc1[nH]nc(O[C@@H]2O[C@H](CO)[C@@H](O)[C@H](O)[C@H]2O)c1Cc1ccccc1OCc1ccccc1`, which IC50 [1] is on record?
**A.** The IC50 was 5010 nM.

**Q.** For `CC(C)c1[nH]nc(O[C@@H]2O[C@H](CO)[C@@H](O)[C@H](O)[C@H]2O)c1Cc1ccc(O)cc1`, which IC50 [1] is on record?
**A.** The IC50 was 285 nM.

**Q.** With `Cc1ccc(Cc2c(O[C@@H]3O[C@H](CO)[C@@H](O)[C@H](O)[C@H]3O)n[nH]c2C(C)C)cc1` as the molecule, how does the IC50 [1] read?
**A.** Its IC50 is 231 nM.

**Q.** For `Cc1ccc(Cc2c(O[C@@H]3O[C@H](CO)[C@@H](O)[C@H](O)[C@H]3O)n[nH]c2C(C)C)c(C)c1`, which IC50 [1] is on record?
**A.** Its IC50 is 6010 nM.

**Q.** What about the IC50 [2] of the same molecule?
**A.** The IC50 was 67 nM.

**Q.** What about the IC50 [3] of the same molecule?
**A.** The IC50 was 4650 nM.

**Q.** And the remaining at 0.5 h, 50 µM [4, 12]?
**A.** Its remaining at 0.5 h, 50 µM is 91%.

**Q.** What about the remaining at 1 h, 50 µM [5, 12] of the same molecule?
**A.** Its remaining at 1 h, 50 µM is 67%.

**Q.** What about the solubility [6] of the same molecule?
**A.** The solubility was 3700 µg/mL (≈ 9.1 mM).

**Q.** What about the Activity (Rattus norvegicus [7]) of the same molecule?
**A.** The Activity was “Dose-dependent effect”.

**Q.** What about the Activity (Rattus norvegicus [8]) of the same molecule?
**A.** Its Activity is “Non-toxic”.

**Q.** And the Activity (Rattus norvegicus [9])?
**A.** The Activity was “Non-toxic”.

**Q.** And the Activity (Rattus norvegicus [10])?
**A.** Its Activity is 0.8 mg.

**Q.** For `CCOC(=O)OC[C@H]1O[C@@H](Oc2ccccc2Cc2ccc(OC)cc2)[C@H](O)[C@@H](O)[C@@H]1O` [SERGLIFLOZIN ETABONATE], which Activity (Rattus norvegicus [10]) is on record?
**A.** Its Activity is 53.3 mg.

**Q.** Which IC50 [1] does the source give for `OC[C@H]1O[C@@H](Oc2[nH]nc(C(F)(F)F)c2Cc2cccc(OCc3ccccc3)c2)[C@H](O)[C@@H](O)[C@@H]1O` here?
**A.** The IC50 was 5680 nM.

**Q.** For `CC(C)c1n[nH]c(O[C@@H]2O[C@H](CO)[C@@H](O)[C@H](O)[C@H]2O)c1Cc1ccccc1C(F)(F)F`, which IC50 [1] is on record?
**A.** The IC50 was 60500 nM.

**Q.** For `OC[C@H]1O[C@@H](Oc2n[nH]c(C(F)(F)F)c2Cc2ccc(OCc3ccccc3)cc2)[C@H](O)[C@@H](O)[C@@H]1O`, which IC50 [1] is on record?
**A.** The IC50 was 7 nM.

**Q.** For `O=C(CCc1ccc(O)cc1)c1c(O)cc(O)cc1O[C@@H]1O[C@H](CO)[C@@H](O)[C@H](O)[C@H]1O` [PHLORIZIN], which IC50 [3] is on record?
**A.** Its IC50 is 96 nM.

**Q.** And the Stability ([4]; microsomes, 0.5 h, 50 µM)?
**A.** Its Stability is “Unstable”.

**Q.** And the Stability ([5]; microsomes, 1 h, 50 µM)?
**A.** The Stability was “Unstable”.

**Q.** What about the Activity (Rattus norvegicus [11]) of the same molecule?
**A.** Its Activity is “inactive”.

**Q.** For `CCc1ccc(Cc2c(C(C)C)n[nH]c2O[C@@H]2O[C@H](CO)[C@@H](O)[C@H](O)[C@H]2O)cc1`, which IC50 [1] is on record?
**A.** Its IC50 is 68 nM.

**Q.** For `OC[C@H]1O[C@@H](Oc2n[nH]c(C3CC3)c2Cc2ccccc2OCc2ccccc2)[C@H](O)[C@@H](O)[C@@H]1O`, which IC50 [1] is on record?
**A.** Its IC50 is 156000 nM.

**Q.** For `COc1ccc(Cc2c(O[C@@H]3O[C@H](CO)[C@@H](O)[C@H](O)[C@H]3O)n[nH]c2C(C)C)cc1`, which IC50 [1] is on record?
**A.** The IC50 was 377 nM.

**Q.** For `Cc1cc(O)ccc1Cc1c(O[C@@H]2O[C@H](CO)[C@@H](O)[C@H](O)[C@H]2O)n[nH]c1C(C)C`, which Activity (Rattus norvegicus [7]) is on record?
**A.** The Activity was “Dose-dependent effect”.

**Q.** For `CC(C)c1[nH]nc(O[C@@H]2O[C@H](CO)[C@@H](O)[C@H](O)[C@H]2O)c1Cc1cccc(O)c1`, which IC50 [1] is on record?
**A.** Its IC50 is 13300 nM.

**Q.** Which IC50 [1] does the source give for `OC[C@H]1O[C@@H](Oc2n[nH]c(C(F)(F)F)c2Cc2ccccc2)[C@H](O)[C@@H](O)[C@@H]1O` here?
**A.** The IC50 was 342 nM.

**Q.** Which IC50 [1] does the source give for `Cc1cccc(Cc2c(O[C@@H]3O[C@H](CO)[C@@H](O)[C@H](O)[C@H]3O)n[nH]c2C(C)C)c1` here?
**A.** Its IC50 is 5980 nM.

— ChEMBL document CHEMBL2157910, “Structure-activity relationship studies of 4-benzyl-1H-pyrazol-3-yl β-d-glucopyranoside derivatives as potent and selective sodium glucose co-transporter 1 (SGLT1) inhibitors with therapeutic activity on postprandial hyperglycemia” (Bioorg Med Chem, 2012)
